Reference: ChEMBL document CHEMBL1142253, “Development of dimeric modulators for anti-apoptotic Bcl-2 proteins” (Bioorg Med Chem Lett, 2008)

Experiments:
[1] = Induction of cytochrome c release from mouse liver mitochondria; type: functional
How it was run: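 Mouse liver mitochondria were isolated by differential centrifugation in Tris-MOPS/EGTA/sucrose buffer pH 7.4 and diluted to 1mg/ml in KCl-based buffer. They were incubated 1 hour at 30 °C with increasing compound concentrations, with DMSO kept equal, then pelleted at 13,000g for 10 minutes. Cytochrome c release was assessed, and the concentration giving 50% release was reported.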

[2] = molecular target: Apoptosis regulator Bcl-2 (Homo sapiens, UniProt P10415); assay: Inhibition of Bak peptide binding to human recombinant Bcl2
Apoptosis regulator Bcl-2, sequence (P10415 whole entry): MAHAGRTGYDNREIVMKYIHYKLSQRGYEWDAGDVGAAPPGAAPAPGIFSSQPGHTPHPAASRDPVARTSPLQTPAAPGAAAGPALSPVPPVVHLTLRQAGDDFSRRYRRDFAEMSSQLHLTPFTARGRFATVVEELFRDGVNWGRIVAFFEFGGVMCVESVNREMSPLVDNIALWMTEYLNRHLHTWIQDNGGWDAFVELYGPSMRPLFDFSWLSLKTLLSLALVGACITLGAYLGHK
How it was run: (§1)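 Fluorescence polarization competition against 50 nM fluorescein-labelled Bak peptide, in PBS pH 7.0 with 1 mM DTT. Protein set for 60% peptide complex: Bcl-2 1000 nM, Bcl-XL 880nM, Bcl-w 1200 nM. Compounds added from 3-fold DMSO stock dilutions (10 mM down). Incubation 1 h at 23 °C, read in mP, peptide-only interference subtracted. Ki fitted from FP change versus competitor concentration.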

[3] = molecular target: T1, Bcl-2-like protein 2 (Homo sapiens, UniProt Q92843); assay: Inhibition of Bak peptide binding to human recombinant Bcl-w; how it was run: as §1
T1 sequence (Q92843 whole entry): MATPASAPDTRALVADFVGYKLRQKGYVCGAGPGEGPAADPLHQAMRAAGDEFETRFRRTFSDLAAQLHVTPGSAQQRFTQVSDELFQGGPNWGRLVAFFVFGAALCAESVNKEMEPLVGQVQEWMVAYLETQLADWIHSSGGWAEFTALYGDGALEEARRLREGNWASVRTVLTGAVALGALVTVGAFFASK

| Compound | IC50 [1] | Ki [2] | Ki [3] |
| --- | --- | --- | --- |
| O=C(O)[C@H](Cc1ccccc1)N1C(=O)/C(=C/c2ccc(Br)cc2)SC1=S | 69.1 µM |  |  |
| O=C(OCCOCCOCCOC(=O)[C@H](Cc1ccccc1)N1C(=O)/C(=C/c2ccc(Br)cc2)SC1=S)[C@H](Cc1ccccc1)N1C(=O)/C(=C/c2ccc(Br)cc2)SC1=S |  | 161 µM | 88.3 µM |
| CCOC(=O)[C@H](Cc1ccccc1)N1C(=O)/C(=C/c2ccc(Br)cc2)SC1=S |  | 260 µM | 116 µM |
| O=C(O)[C@H](Cc1ccccc1)N1C(=O)/C(=C/c2ccc(OCCOCCOc3ccc(/C=C4\SC(=S)N([C@@H](Cc5ccccc5)C(=O)O)C4=O)cc3)cc2)SC1=S |  | 4.3 µM | 2.2 µM |
| O=C(OCCOC(=O)[C@H](Cc1ccccc1)N1C(=O)/C(=C/c2ccc(Br)cc2)SC1=S)[C@H](Cc1ccccc1)N1C(=O)/C(=C/c2ccc(Br)cc2)SC1=S |  | 243 µM | 101 µM |
| O=C(O)[C@H](Cc1ccccc1)N1C(=O)/C(=C/c2ccc(OCCOCCOCCOc3ccc(/C=C4\SC(=S)N([C@@H](Cc5ccccc5)C(=O)O)C4=O)cc3)cc2)SC1=S |  | 21.2 µM | 13.7 µM |
| O=C(OCCOCCOC(=O)[C@H](Cc1ccccc1)N1C(=O)/C(=C/c2ccc(Br)cc2)SC1=S)[C@H](Cc1ccccc1)N1C(=O)/C(=C/c2ccc(Br)cc2)SC1=S |  | > 1000 µM | 99 µM |
| CCOC(=O)[C@H](Cc1ccccc1)N1C(=O)/C(=C/c2ccc(OCOc3ccc(/C=C4\SC(=S)N([C@@H](Cc5ccccc5)C(=O)OCC)C4=O)cc3)cc2)SC1=S |  | 226 µM | 39.2 µM |
| O=C(O)[C@H](Cc1ccccc1)N1C(=O)/C(=C/c2ccc(OCCOc3ccc(/C=C4\SC(=S)N([C@@H](Cc5ccccc5)C(=O)O)C4=O)cc3)cc2)SC1=S | 6.1 µM | 1.7 µM | 1.3 µM |
| O=C(O)[C@H](Cc1ccccc1)N1C(=O)/C(=C/c2ccc(OCOc3ccc(/C=C4\SC(=S)N([C@@H](Cc5ccccc5)C(=O)O)C4=O)cc3)cc2)SC1=S |  | 4.3 µM | 2.3 µM |
